Measurements: PubChem BioAssay
Active and inactive are the calls of the source.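 How the source made its calls, unless noted: active means fluorescence slope after compound addition differing from the mean of all tested samples at 99.7% confidence, mostly higher but some lower; inactive means the rest.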

Assays:
[1] = inhibitors of TNFa-induced NFkB p65 translocation, primary screen, imaging, HUVEC, MLSMR starter and 10KST1 sets (AID 438;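 active means inhibition above 20% together with a positive visual image hit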;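 further: compound added about 3h40 before a 20 min TNFalpha stimulation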;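 on inhibition: signal is the nuclear over cytoplasmic p65 intensity ratio per well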); details: HUVEC TNFa-induced p65 nuclear translocation; cell count: measured here: nuclei count (cytotoxicity indicator), at 2.08 µM; inhibition: at 2 µM, stronger effect = higher value, 0% TNFa-plus-vehicle, 100% no-TNFa wells
[2] = inhibitors of E-selectin induction by TNFa, primary screen, imaging, HUVEC, immunofluorescence, MLSMR starter and 10KST1 sets (AID 487;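 active means visually confirmed hit in the image check and inhibition above 20%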;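 on inhibition: signal is fraction of cell area covered by stained E-selectin grains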;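 on nuclei count: 100% = median nuclei count of all wells on the same plate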); details: HUVEC TNFalpha-induced E-selectin immunofluorescence imaging, at 2 µM; inhibition: stronger effect = higher value; nuclei count: measured here: cell number, toxicity
[3] = DUSP6 inhibitors restoring Erk phosphorylation by chemical complementation, primary imaging in DUSP6-transfected HeLa (AID 609;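 active means compounds giving at least 50% inhibition in the cell-based MKP-3 phosphatase rescue imaging test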;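 on inhibition: phospho-Erk level distribution per well compared with pooled transfected vehicle control wells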); details: HeLa MKP-3 transfected, phospho-Erk imaging KS statistic, at 10 µM, cells stimulated with TPA for 15 min
[4] = molecular target: Dual specificity protein phosphatase 6 (Homo sapiens) (UniProt Q16828); experiment: as above; details: HeLa MKP-3 transfected, phospho-Erk imaging KS statistic; at 10 µM; stronger effect = higher value; cells stimulated with TPA for 15 min
[5] = molecular target: Voltage-gated potassium channel subunit beta-2 (Rattus norvegicus) (UniProt P62483); experiment: KvBeta enzyme negative modulators, primary screen, biochemical, NADPH fluorescence (AID 622;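 active means fluorescence slope higher than the sample average by over 3 SD, cut at about -0.22 in these data, passing the limit was not always enough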;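 further: slope of raw intensity against log time taken from 70 to 1610 s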); details: recombinant KvBeta, 4-cyanobenzaldehyde reduction, at 10 µM, stronger effect = higher value
[6] = molecular target: Voltage-gated potassium channel subunit beta-2 (Rattus norvegicus) (UniProt P62483); experiment: KvBeta positive modulators, primary screen, biochemical, NADPH fluorescence (AID 623;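 active means NADPH fluorescence slope more negative than the mean of all samples by about 3 SD, 99.7% confidence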;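 further: fluorescence intensity change per second fitted from 20 to 320 s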); details: Recombinant KvBeta, NADPH fluorescence decrease slope, 10 min; at 10 µM; stronger effect = lower value
[7] = molecular target: Muscarinic acetylcholine receptor M4 (Homo sapiens) (UniProt P08173); experiment: compounds altering M4/GIRK thallium flux, either direction, primary screen, M4 allosteric agonist project, cell-based, HEK293 M4/GIRK, BTC-AM (AID 625); details: at 10 µM, actives lie on both sides;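 further: thallium influx through GIRK channels coupled to M4 in HEK293 cells with BTC-AM dye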
How it was run: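 Material: M4/GIRK1/GIRK2 stable HEK293 cell line. Medium: pH 7.3 thallium assay buffer. Dosing: single compound concentration, 10 µM final. Schedule: 1 h dye loading, 2 min kinetic read. Measured by: kinetic fluorescence with BTC-AM dye. Read-out: post-addition slope, 15–24 s, of baseline-normalized fluorescence. Benchmarks: carbachol and DMSO controls.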

[8] = inhibitors of larval lipid processing in zebrafish, primary screen, whole organism, PED6 fluorescence, gall bladder and intestine (AID 686;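 active means a full or partial loss of lipid-probe fluorescence in the fish gall bladder, intestine or both, judged by eye; inactive means no fluorescence loss, or compound toxic to the fish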;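 further: larvae 5 to 7 days old with five fish per well; signal comes from phospholipase A2 cleavage of quenched PED6 carried via bile; overnight exposure to compound and PED6 before scoring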); details: Zebrafish larvae PED6 lipid processing, fluorescence scoring; screened at 20 µM (by protocol)
How it was run: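 System: live zebrafish larvae aged 5-7 days, whole organism; measure: graded gall bladder and intestinal fluorescence inhibition per well; incubation: overnight exposure; reagent: ingested quenched lipid PED6 at 100 nM; signal: By-eye fluorescence microscopy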

[9] = inhibitors of Chlamydomonas gravitaxis, primary screen, whole organism, Chlamydomonas reinhardtii, WT vs cilia-less mutant, absorbance, 96-well (AID 463189;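 active means inhibition at or above 50% relative to wild type and mutant plate controls; inactive means inhibition below 50%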;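 further: 0% = wild type cc124 cells in DMSO and 100% = ciliumless bld1 mutant cells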); details: OD600 absorbance, 2 days, at 10 µM, stronger effect = higher value
[10] = measured here: cell density z-score
[11] = measured here: nuclear c-Myc green intensity z-score
[12] = measured here: nuclear pErk red intensity z-score, stronger effect = higher value

Sequence of Muscarinic acetylcholine receptor M4 (Homo sapiens) (P08173 whole entry, looked up): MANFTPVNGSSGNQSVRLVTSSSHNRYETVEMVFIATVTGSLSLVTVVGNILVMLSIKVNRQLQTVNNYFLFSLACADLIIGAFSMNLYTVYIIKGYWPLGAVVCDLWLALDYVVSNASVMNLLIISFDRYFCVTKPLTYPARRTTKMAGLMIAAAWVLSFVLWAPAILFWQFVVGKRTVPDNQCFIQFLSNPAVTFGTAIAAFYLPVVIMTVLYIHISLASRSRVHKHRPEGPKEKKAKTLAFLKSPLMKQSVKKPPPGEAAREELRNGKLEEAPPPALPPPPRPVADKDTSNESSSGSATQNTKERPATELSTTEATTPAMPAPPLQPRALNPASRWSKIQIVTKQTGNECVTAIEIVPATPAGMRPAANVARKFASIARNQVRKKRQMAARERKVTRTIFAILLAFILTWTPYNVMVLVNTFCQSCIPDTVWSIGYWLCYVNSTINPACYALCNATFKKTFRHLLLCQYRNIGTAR
Sequence of Dual specificity protein phosphatase 6 (Homo sapiens) (Q16828 whole entry, looked up): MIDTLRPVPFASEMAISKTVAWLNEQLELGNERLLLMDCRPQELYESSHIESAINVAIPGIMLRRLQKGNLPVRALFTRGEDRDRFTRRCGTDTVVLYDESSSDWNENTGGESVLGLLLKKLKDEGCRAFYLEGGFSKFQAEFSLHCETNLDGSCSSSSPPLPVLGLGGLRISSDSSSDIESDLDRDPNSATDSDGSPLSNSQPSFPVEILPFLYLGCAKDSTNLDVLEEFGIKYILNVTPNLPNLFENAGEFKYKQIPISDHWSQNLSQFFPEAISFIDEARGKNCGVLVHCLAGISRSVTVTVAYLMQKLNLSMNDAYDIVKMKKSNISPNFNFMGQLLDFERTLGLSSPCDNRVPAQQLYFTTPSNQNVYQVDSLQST
Sequence of Voltage-gated potassium channel subunit beta-2 (Rattus norvegicus) (P62483 whole entry, looked up): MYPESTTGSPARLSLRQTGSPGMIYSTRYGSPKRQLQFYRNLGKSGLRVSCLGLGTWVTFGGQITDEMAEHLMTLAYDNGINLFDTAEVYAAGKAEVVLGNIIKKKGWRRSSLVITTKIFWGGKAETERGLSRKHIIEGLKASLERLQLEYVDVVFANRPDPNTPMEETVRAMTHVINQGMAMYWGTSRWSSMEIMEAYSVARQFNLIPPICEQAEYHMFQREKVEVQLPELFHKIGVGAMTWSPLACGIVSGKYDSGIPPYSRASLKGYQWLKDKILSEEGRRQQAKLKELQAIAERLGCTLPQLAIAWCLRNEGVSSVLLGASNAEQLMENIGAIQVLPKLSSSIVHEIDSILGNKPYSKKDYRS

| SMILES | cell count [1] | inhibition [1] | inhibition [2] | nuclei count [2] | z-score [3, 10] | z-score [3, 11] | z-score [3, 12] | inhibition [4] | fluorescence slope [5] | NADPH fluorescence slope [6] | fluorescence slope [7] | outcome [8] | inhibition [9] |
| --- | --- | --- | --- | --- | --- | --- | --- | --- | --- | --- | --- | --- | --- |
| CCC(=O)Nc1c(C#N)c2nc3ccccc3nc2n1C1CCCCC1 | 563 | -4.1% (inactive) | 6.8% (inactive) | 99.6% | 0.5 | -1.07 | -5.03 | -2.09% (inactive) | -0.342 (inactive) | 4.3e-06 (inactive) | 0.00526 (inactive) | inactive | 18.8% (inactive) |
| COC(=O)C(NC(C)=O)(Nc1ccc(Br)cn1)C(F)(F)F (stereo unspecified) | 555 | 1.7% (inactive) | 54.1% (inactive) | 88.1% | -1.18 | 0.658 | 0.74 | -4.59% (inactive) | -0.471 (inactive) | 3.7e-06 (inactive) | 0.00445 (inactive) | inactive | 4.13% (inactive) |
| CCC1(C)Cc2c(sc(NC(=O)CCC(=O)O)c2C#N)CO1 (stereo unspecified) | 525 | -3.4% (inactive) | -47% (inactive) | 165% | 1.02 | 0.907 | 0.102 | 9.91% (inactive) | -0.382 (inactive) | -5.7e-05 (inactive) | 0.00482 (inactive) | inactive | -2.53% (inactive) |
| CCc1nc(NC2CCCCC2)c(C#N)c2c1COC(C)(C)C2 | 573 | -9.3% (inactive) | -95.5% (inactive) | 153% | 0.843 | -0.37 | -0.579 | 29.5% (inactive) | -0.475 (inactive) | -2.5e-05 (inactive) | 0.00603 (inactive) | inactive; toxic | -1.73% (inactive) |
| Cc1ccc(-n2[nH]c(C)c(C=Nc3cc(C)ccn3)c2=O)cc1 | 512 | 3% (inactive) | 4.6% (inactive) | 87.7% | -0.346 | -0.03 | 0.605 | -13.3% (inactive) | -0.459 (inactive) | -3.6e-05 (inactive) | 0.0056 (inactive) | inactive | 51.3% (active) |
| S=c1[nH]nc(-c2ccco2)n1C1CCCCC1 | 638 | -2.9% (inactive) | 6.6% (inactive) | 143% | -0.759 | -0.86 | -1.13 | -7.67% (inactive) | -0.495 (inactive) | -4e-05 (inactive) | 0.00615 (inactive) | inactive | -19.8% (inactive) |
| COc1cccc(C2CC(c3ccccc3Cl)n3nc(N)nc3N2)c1 (stereo unspecified) | 399 | -1.4% (inactive) | -136% (inactive) | 131% | 0.0849 | 1.44 | -0.355 | 24.4% (inactive) | -0.464 (inactive) | -7.1e-05 (inactive) | 0.00588 (inactive) | inactive | 29.4% (inactive) |
| CCOC(=O)c1[nH]c2cc3c(cc2c1NC(=O)CN1CC(C)CC(C)C1)OCO3 (stereo unspecified) | 527 | 1.2% (inactive) | 5.3% (inactive) | 167% | 0.5 | -1.18 | -0.714 | 9.91% (inactive) | -0.329 (inactive) | -8.9e-06 (inactive) | 0.00584 (inactive) | inactive | -3.44% (inactive) |
| CCCCC(CCC(=O)Nc1ccc(C(=O)OC)cc1)C(=O)O (stereo unspecified) | 405 | -4.7% (inactive) | -189% (inactive) | 152% | 0.378 | -1.21 | -0.623 | 14% (inactive) | -0.439 (inactive) | -0.000105 (inactive) | 0.00484 (inactive) | inactive | 25.1% (inactive) |
| COC(=O)CSc1nc(-c2cccs2)ccc1C#N | 646 | 1.5% (inactive) | -18.4% (inactive) | 154% | 0.598 | -1.62 | -0.658 | 2.92% (inactive) | -0.456 (inactive) | -4.2e-05 (inactive) | 0.00605 (inactive) | inactive | -2.12% (inactive) |
| CCN(CC)Cc1c(O)ccc2c(C)c(CC(=O)OC)c(=O)oc12 | 660 | -1.4% (inactive) | 1.9% (inactive) | 145% | 0.613 | -0.319 | -0.573 | 2.71% (inactive) | -0.0165 (inactive) | -6.9e-06 (inactive) | 0.00599 (inactive) | inactive | 5.82% (inactive) |
| O=C(O)C(O)c1ccco1 (stereo unspecified) | 365 | -6.1% (inactive) | -95% (inactive) | 150% | 0.761 | 0.00341 | -0.65 | -4.59% (inactive) | -0.43 (inactive) | -9.9e-05 (inactive) | 0.00449 (inactive) | inactive | -5.52% (inactive) |
| CCN1CCc2c(C#N)c(N3CCCCC3)nc(N3CCOCC3)c2C1 | 567 | -7.1% (inactive) | -95.8% (inactive) | 149% | 0.15 | -1.22 | 1.09 | -2.09% (inactive) | -0.46 (inactive) | -7.6e-05 (inactive) | 0.00491 (inactive) | inactive | 20.3% (inactive) |
| c1ccc2c(c1)[nH]c1c(N3CCSCC3)ncnc12 | 567 | -4.6% (inactive) | -117% (inactive) | 193% | 0.216 | -0.97 | -0.889 | -4.59% (inactive) | -0.358 (inactive) | -3.7e-06 (inactive) | 0.00494 (inactive) | inactive | 14.6% (inactive) |
| O=C1C2ON(c3ccccc3)C(c3cccnc3)C2C(=O)N1c1ccc(Cl)c(Cl)c1 (stereo unspecified) | 666 | -5.7% (inactive) | -61.8% (inactive) | 147% | -0.87 | 0.124 | -0.00603 | -5.62% (inactive) | -0.479 (inactive) | -2.8e-05 (inactive) | 0.00562 (inactive) | inactive | 11.2% (inactive) |
| CCCCc1nc(N2CCOCC2)c(C#N)c2c1CCCC2 | 559 | -11.7% (inactive) | -89.9% (inactive) | 141% | 0.356 | 0.825 | 0.364 | -15.1% (inactive) | -0.449 (inactive) | -0.000117 (inactive) | 0.00395 (inactive) | inactive | 11.9% (inactive) |
| CCCC1Cc2c(sc3nc(SC)nc(N)c23)CO1 (stereo unspecified) | 489 | -14.7% (inactive) | 27.8% (inactive) | 170% | -0.331 | 0.0787 | 0.594 | -3.97% (inactive) | -0.47 (inactive) | -4.4e-05 (inactive) | 0.00573 (inactive) | inactive | 27.7% (inactive) |
| O=C(Oc1cccnc1)c1ccco1 | 545 | -0.5% (inactive) | 2.1% (inactive) | 99% | -1.51 | 1.45 | 1.18 | -3.95% (inactive) | -0.449 (inactive) | -4.3e-05 (inactive) | 0.00414 (inactive) | inactive | -17% (inactive) |
| O=C(c1ccccc1)n1c(=S)nc2ccccn21 | 751 | -1.4% (inactive) | -18.3% (inactive) | 144% | 0.295 | -2.19 | 0.415 | 7.21% (inactive) | -0.421 (inactive) | -3.2e-05 (inactive) | 0.00539 (inactive) | inactive | 3.62% (inactive) |
| CC(C)OCCCn1c(=N)c(C(N)=S)cc2c(=O)n3ccccc3nc21 | 619 | -7.9% (inactive) | -3% (inactive) | 149% | 1.16 | -1.47 | -1.15 | 17.7% (inactive) | -0.454 (inactive) | -4.1e-05 (inactive) | 0.00453 (inactive) | inactive | 22.8% (inactive) |
| CCOc1ccc(/C(O)=C2/C(=O)C(=O)N(c3cc(C)on3)C2c2ccc(C(=O)OC)cc2)cc1 (stereo unspecified) | 391 | -0.4% (inactive) | -27.6% (inactive) | 105% | -0.142 | 1.45 | -0.188 | 9.37% (inactive) | -0.419 (inactive) | -1.9e-05 (inactive) | 0.00438 (inactive) | inactive | 11.4% (inactive) |
| COc1ccc(C(=O)Nc2ccccc2N2CCOCC2)cc1Br | 522 | -7.6% (inactive) | -11.8% (inactive) | 153% | 2.22 | -2.31 | -0.121 | 37.7% (inactive) | -0.351 (inactive) | -9.8e-06 (inactive) | 0.00733 (inactive) | inactive | 10.5% (inactive) |
| COC(=O)/C(C#N)=C1/SC=C(C)N1c1ccccc1 | 611 | 4.9% (inactive) | -42.5% (inactive) | 115% | -0.0327 | -1.23 | -0.208 | -13.3% (inactive) | -0.46 (inactive) | -5.6e-05 (inactive) | 0.00543 (inactive) | inactive | -8.28% (inactive) |
| Cc1cc(=O)oc(C)c1C(=O)NC1CC(C)(C)NC(C)(C)C1 | 688 | -8.3% (inactive) | -70.2% (inactive) | 160% | -0.541 | 0.659 | 0.228 | -10.1% (inactive) | -0.463 (inactive) | -1.7e-05 (inactive) | 0.00552 (inactive) | inactive | 6.56% (inactive) |
| Cc1cc(C)n(CC(=O)c2ccccc2)c(=O)c1C#N | 470 | -3.8% (inactive) | -112% (inactive) | 157% | -1.09 | 0.551 | 0.941 | -3.95% (inactive) | -0.432 (inactive) | -4.1e-05 (inactive) | 0.0047 (inactive) | inactive | -1.97% (inactive) |
| Cc1ccc(S(=O)(=O)N(CC(O)CN2CCOCC2)c2cc(Cl)ccc2Cl)cc1 (stereo unspecified) | 597 | -2.7% (inactive) | -35% (inactive) | 112% | -0.865 | 1.14 | 0.263 | 7.42% (inactive) | -0.403 (inactive) | -2.9e-05 (inactive) | 0.00509 (inactive) | inactive | -2.19% (inactive) |
| O=c1cc(N2CCCCC2)nc2n1CCCS2 | 568 | 2.3% (inactive) | 20.6% (inactive) | 149% | 0.266 | -0.928 | -0.473 | 29.7% (inactive) | -0.39 (inactive) | -1.9e-05 (inactive) | 0.00586 (inactive) | inactive | 33.9% (inactive) |
